Measurements as given in ChEMBL document CHEMBL4680130, “Substituted 4-phenylthiazoles: Development of potent and selective A, A and dual A/A adenosine receptor antagonists” (Eur J Med Chem, 2020).

Tests used:
[1] = biological target: T1, Adenosine receptor A3 (Rattus norvegicus) (UniProt P28647); experiment: Displacement of [3H]NECA from rat adenosine receptor A3 expressed in CHO cell membranes at 0.1 uM incubated for 60 mins by radioligand competition assay relative to control; details: Cell membrane
T1 sequence (whole entry): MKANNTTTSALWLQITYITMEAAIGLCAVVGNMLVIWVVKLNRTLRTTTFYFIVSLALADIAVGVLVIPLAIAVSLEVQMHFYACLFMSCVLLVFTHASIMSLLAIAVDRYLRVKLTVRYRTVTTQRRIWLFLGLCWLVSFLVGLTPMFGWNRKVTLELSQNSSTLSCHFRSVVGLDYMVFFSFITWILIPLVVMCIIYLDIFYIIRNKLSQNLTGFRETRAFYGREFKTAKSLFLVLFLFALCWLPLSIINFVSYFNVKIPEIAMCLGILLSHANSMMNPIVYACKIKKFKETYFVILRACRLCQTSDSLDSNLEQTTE
Procedure, shortened: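 CHO membranes expressing rat A3, [3H]NECA 10 nM. Nonspecific binding defined by 100 µM R-PIA. Preincubated 20 min with adenosine deaminase, then 60 min at rt in 50 mM Tris-HCl pH 7.4 with 2.5% DMSO. GF/B filtration, scintillation counting.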

Adenosine receptor A2a = Adenosine receptor A2a (Homo sapiens, UniProt P29274); experiment: Displacement of [3H]MSX2 from human adenosine receptor A2A expressed in HEK293 cell membranes incubated for 30 mins by radioligand competition assay; parameters: species or system Cell membrane
Adenosine receptor A1 [2] = biological target: T2, Adenosine receptor A1 (Rattus norvegicus, UniProt P25099); experiment: Displacement of [3H]DPCPX from rat adenosine receptor A1 by radioligand competition assay
T2 sequence (P25099 whole entry): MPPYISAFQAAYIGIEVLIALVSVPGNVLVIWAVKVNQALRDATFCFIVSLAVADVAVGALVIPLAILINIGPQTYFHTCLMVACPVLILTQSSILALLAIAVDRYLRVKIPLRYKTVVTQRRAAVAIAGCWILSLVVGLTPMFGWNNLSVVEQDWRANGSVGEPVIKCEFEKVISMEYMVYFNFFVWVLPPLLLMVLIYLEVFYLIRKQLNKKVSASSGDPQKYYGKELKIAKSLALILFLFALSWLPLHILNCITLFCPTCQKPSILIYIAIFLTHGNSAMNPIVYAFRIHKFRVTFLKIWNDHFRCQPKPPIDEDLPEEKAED
Procedure, shortened: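 Rat brain cortical membranes, [3H]DPCPX 0.4 nM. Nonspecific binding defined by 10 μM DPCPX. Curves run with and without 100 μM GTP. Incubation 90 min at rt in 50 mM Tris-HCl pH 7.4, after 20 min adenosine deaminase preincubation. Filtration, then scintillation counting. GTP shift is the IC50 with GTP divided by the IC50 without GTP.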

Adenosine receptor A1 [3] = biological target: T2, Adenosine receptor A1; experiment: Displacement of [3H]DPCPX from rat brain cortical membrane A1AR in presence of 100 uM of GTP by scintillation counting analysis; type: cell membranes, Cortex, Cell membrane
Adenosine receptor A1 [4] = biological target: T2, Adenosine receptor A1; experiment: Displacement of [3H]DPCPX from rat brain cortical membrane A1AR in absence of GTP by scintillation counting analysis; type: cell membranes, Cortex, Cell membrane
[5] = biological target: T3, Adenosine receptor A2b (Rattus norvegicus) (UniProt P29276); experiment: Displacement of [3H]PSB-603 from rat adenosine receptor A2B expressed in CHO cell membranes at 0.1 uM incubated for 75 mins by radioligand competition assay relative to control; details: Cell membrane
T3 sequence (whole entry): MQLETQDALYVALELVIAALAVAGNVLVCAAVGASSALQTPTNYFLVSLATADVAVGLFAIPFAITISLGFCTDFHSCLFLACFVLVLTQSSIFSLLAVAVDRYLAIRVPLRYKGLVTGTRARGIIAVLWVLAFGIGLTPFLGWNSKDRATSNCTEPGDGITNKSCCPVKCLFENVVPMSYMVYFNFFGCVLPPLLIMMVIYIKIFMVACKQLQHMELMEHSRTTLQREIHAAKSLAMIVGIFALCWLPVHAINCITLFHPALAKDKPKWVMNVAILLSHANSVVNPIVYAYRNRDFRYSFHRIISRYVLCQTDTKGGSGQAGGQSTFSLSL
Procedure, shortened: (§1)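 CHO membranes expressing human or rat A2B, [3H]PSB-603 0.3 nM. Nonspecific binding defined by 10 µM DPCPX. Preincubated 20 min with adenosine deaminase, then 75 min at rt in Tris-HCl pH 7.4 with 2.5% DMSO. Filters washed with ice-cold 50 mM Tris-HCl containing 0.1% BSA; scintillation counting.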

Adenosine receptor A1 [6] = biological target: T2, Adenosine receptor A1; experiment: Displacement of [3H]CCPA from rat adenosine receptor A1 by radioligand competition assay
Procedure, shortened: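 A1 competition binding with [3H]CCPA, 0.5 nM. Membranes: CHO cells expressing human A1, or rat brain cortex. Membranes preincubated 20 min with adenosine deaminase (2 U/mL per mg protein). Incubation 90 min at rt in 50 mM Tris-HCl pH 7.4 with 2.5% final DMSO. Nonspecific binding defined by 10 µM 2-chloroadenosine. GF/B filtration, scintillation counting.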

Adenosine receptor A3 [7] = biological target: T4, Adenosine receptor A3 (Homo sapiens, UniProt P0DMS8); experiment: Displacement of [3H]PSB-11 from human adenosine receptor A3 expressed in CHO cell membranes incubated for 60 mins by radioligand competition assay; parameters: species or system Cell membrane
T4 sequence (P0DMS8 whole entry): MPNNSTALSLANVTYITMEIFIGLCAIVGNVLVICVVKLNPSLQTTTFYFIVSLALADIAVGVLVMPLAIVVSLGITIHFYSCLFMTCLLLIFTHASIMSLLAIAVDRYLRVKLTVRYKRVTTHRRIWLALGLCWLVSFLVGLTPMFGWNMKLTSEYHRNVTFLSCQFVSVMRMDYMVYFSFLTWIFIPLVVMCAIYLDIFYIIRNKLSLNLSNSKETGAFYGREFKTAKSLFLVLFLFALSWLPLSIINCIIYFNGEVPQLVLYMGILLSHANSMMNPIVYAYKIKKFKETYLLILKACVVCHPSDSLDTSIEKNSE

Adenosine receptor A2b = biological target: T5, Adenosine receptor A2b (Rattus norvegicus, UniProt P29276); experiment: Displacement of [3H]PSB-603 from rat adenosine receptor A2B expressed in CHO cell membranes incubated for 75 mins by radioligand competition assay; parameters: species or system Cell membrane; procedure, shortened: as §1
T5 sequence (P29276 whole entry): T3 sequence (whole entry)

Adenosine receptor A3 [8] = biological target: T6, Adenosine receptor A3 (Rattus norvegicus, UniProt P28647); experiment: Displacement of [3H]NECA from rat adenosine receptor A3 expressed in CHO cell membranes incubated for 60 mins by radioligand competition assay; parameters: species or system Cell membrane
T6 sequence (P28647 whole entry): T1 sequence (whole entry)

Adenosine receptor A1 [9] = biological target: T2, Adenosine receptor A1; experiment: Displacement of [3H]CCPA from adenosine receptor A1 in rat brain cortex membranes incubated for 90 mins by radioligand competition assay; type: cell membranes, Cell membrane
Adenosine receptor A1 [10] = biological target: T7, Adenosine receptor A1 (Homo sapiens, UniProt P30542); experiment: Displacement of [3H]CCPA from human adenosine receptor A1 expressed in CHO cell membranes incubated for 90 mins by radioligand competition assay; parameters: species or system Cell membrane
T7 sequence (P30542 whole entry): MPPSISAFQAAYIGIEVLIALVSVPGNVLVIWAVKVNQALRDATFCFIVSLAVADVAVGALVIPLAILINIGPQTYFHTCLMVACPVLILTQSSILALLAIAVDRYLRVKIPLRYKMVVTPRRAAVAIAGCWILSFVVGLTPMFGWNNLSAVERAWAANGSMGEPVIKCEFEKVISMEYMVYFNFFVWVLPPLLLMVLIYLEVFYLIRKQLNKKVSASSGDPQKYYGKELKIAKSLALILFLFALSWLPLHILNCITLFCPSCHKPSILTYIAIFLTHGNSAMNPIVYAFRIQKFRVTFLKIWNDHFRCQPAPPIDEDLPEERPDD

Sequence of Adenosine receptor A2a (P29274 whole entry): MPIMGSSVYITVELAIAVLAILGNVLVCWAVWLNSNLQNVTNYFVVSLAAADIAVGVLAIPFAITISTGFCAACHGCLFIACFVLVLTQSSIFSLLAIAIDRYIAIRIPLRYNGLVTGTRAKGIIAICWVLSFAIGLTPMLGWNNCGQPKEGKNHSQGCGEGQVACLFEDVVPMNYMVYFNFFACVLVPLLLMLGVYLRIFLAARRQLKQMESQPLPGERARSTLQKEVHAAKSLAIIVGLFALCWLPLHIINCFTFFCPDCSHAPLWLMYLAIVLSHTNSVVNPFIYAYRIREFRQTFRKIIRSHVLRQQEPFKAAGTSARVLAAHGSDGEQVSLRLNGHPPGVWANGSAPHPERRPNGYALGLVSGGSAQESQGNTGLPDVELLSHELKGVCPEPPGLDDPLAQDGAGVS

inhibition [1]: 13% | Ki (Adenosine receptor A2a): > 1000 nM | Ki (Adenosine receptor A1 [2]): 0.0709 nM | IC50 (Adenosine receptor A1 [3]): 0.0763 nM | IC50 (Adenosine receptor A1 [4]): 0.0756 nM | inhibition [5]: 7% | Ki (Adenosine receptor A1 [6]): 0.529 nM | Ki (Adenosine receptor A3 [7]): > 1000 nM | Ki (Adenosine receptor A2b): > 100 nM | Ki (Adenosine receptor A3 [8]): > 10000 nM | Ki (Adenosine receptor A1 [9]): 0.529 nM | Ki (Adenosine receptor A1 [10]): 9.69 nM
SMILES: COc1ccc(C(=O)Nc2nc(-c3ccccc3)c(C(=O)c3ccc(C)cc3)s2)cc1
